# Bioassay records from PubChem.
# Myeloid diff 2 – compounds promoting myeloid differentiation | actives 1% (n = 360,000) | calls only at 10 µM | ER-HoxA9 myeloid progenitors, lysozyme-GFP differentiation, flow cytometry;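 active means normalized GFP-positive differentiation at or above the plate's own cutoff, the solvent-only control mean plus 3 SD; inconclusive means no clear call, values can overlap the other calls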;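 further: cells exposed to compound for four days before flow analysis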
# HCV core dimer – HCV core protein dimerization inhibition; TR-FRET GST/Flag-core106 dimerization, 1536-well; inhibition, % at 5 µM; actives 0.33% (n = 300,000); AID 1899;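 active means inhibition above the mean of all tested compounds plus 3 SD, set per screening campaign, cut at about 45% in these data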
#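 Assay system: Tagged HCV core106 pair (GST and Flag) | Buffer or medium: KF-containing HEPES buffer, pH 7.45, DTT, CHAPS, BSA | Also added: Eu donor and XL665 acceptor anti-tag antibodies | Dosing: One concentration, 5 µM, in 0.5% DMSO | Timing: 4 h at 22.5 °C | Technique: TR-FRET 671 and 617 nm emission | Repeats: Singlicate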
# NadD inh – inhibitors of Staphylococcus aureus NadD | purified NadD enzyme, colorimetric absorbance read-out | inhibition, % at 20 µM | actives 0.78% (n = 360,000) | AID 602399; in the data active means inhibition above about 26%
# PP1 counter – counter-screen for PP5 inhibitors: inhibitors of human PP1-alpha. P62136. purified PP1alpha, OMFP fluorescence. inhibition, % at 6.7 µM. actives 0.9% (n = 320,000). AID 2235;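 active means inhibition above the mean inhibition of all tested compounds plus 3 SD, computed separately for each screening campaign, cut at about 15% in these data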
# Target sequence (P62136 whole entry, looked up): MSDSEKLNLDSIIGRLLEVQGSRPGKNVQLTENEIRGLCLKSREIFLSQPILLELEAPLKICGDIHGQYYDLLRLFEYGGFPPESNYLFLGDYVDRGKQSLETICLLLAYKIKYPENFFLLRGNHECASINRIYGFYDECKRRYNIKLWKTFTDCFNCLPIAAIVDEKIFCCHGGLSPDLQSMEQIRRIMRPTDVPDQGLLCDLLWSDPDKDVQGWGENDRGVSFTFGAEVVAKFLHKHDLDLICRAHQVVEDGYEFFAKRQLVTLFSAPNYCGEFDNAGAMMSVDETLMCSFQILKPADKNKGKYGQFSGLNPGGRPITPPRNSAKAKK
# PP5 inh – PP5 (human) phosphatase inhibition. P53041. purified PP5c, OMFP substrate fluorescence. inhibition, % at 6.7 µM. actives 0.18% (n = 320,000);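 active means inhibition above the campaign's mean inhibition across all tested compounds plus 3 SD, cut at about 9.5% in these data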
# Fh CTSL1 inh – counter-screen for PFM18AAP inhibitors: inhibitors of F. hepatica cathepsin L1 | recombinant F. hepatica cathepsin L1, Z-Leu-Arg-MCA fluorescence | inhibition, % at 5.96 µM | actives 0.49% (n = 300,000) | AID 1906;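 active means inhibition above the mean of all tested compounds plus 3 SD, set per screening campaign, cut at about 17% in these data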
# Hits are given with their value; 0 = inactive; ? = inconclusive; - = not tested or not shown; + = active, no number. Rows were chosen to be rich in hits. Some 3.1% of all compounds tested hit in one or more screens of this group.
SMILES,Myeloid diff 2,HCV core dimer,NadD inh,PP1 counter,PP5 inh,Fh CTSL1 inh
COC(=O)c1ccc(C)c(NC(=O)CCn2[nH]c(=O)ccc2=O)c1,0,-,0,-,-,-
CCc1ccccc1NC(=O)CSc1nc(C)c(C)o1,0,-,0,-,-,-
COc1ccc(CN=Cc2c(O)[nH]c3ccccc23)cc1,0,0,0,0,0,21.0
O=C1/C(=C\c2cccnc2)SC(=S)N1c1ccc(F)cc1,+,0,0,0,0,0
Nc1nc2ccccc2nc1N1CCCC1,0,0,0,0,0,0
COC(=O)CCCC1=CC2=CC(=O)C(C)(OC(=O)C3CCCC3)C(=O)C2=CO1 (stereo not given),-,63.8,-,0,0,0
CN(CC(=O)Nc1sc2c(c1C#N)CCCCC2)Cc1nc2ccccc2c(=O)[nH]1,0,0,0,15,0,0
Cc1ccc([C@@H]2CC=C(C(=O)O)[C@H](c3ccccc3F)N2S(=O)(=O)c2ccccc2C)cc1,0,-,0,-,-,-
Cc1cc(C)cc(NC(=S)N2CCC(C(=O)c3ccc(F)cc3)CC2)c1,0,-,0,-,-,-
Cc1c(CCC(=O)NCCCC(=O)O)c(=O)oc2cc3oc4c(c3cc12)CCCC4,0,0,0,0,0,0
Cc1nn(CC(=O)N2CCN(c3ccccc3)CC2)c(C)c1[N+](=O)[O-],+,0,0,0,0,0
O=C(Nc1cccs1)Nc1ccccc1Cl,0,0,0,0,0,0
CCNc1ccc(Br)cc(C(=O)/C=C/c2c(Cl)cccc2Cl)c1=O,+,0,55.6,0,0,0
Cc1ccc(C(=O)OCC(=O)N2CCC(C)CC2)cc1S(=O)(=O)N1CCOCC1,0,-,0,-,-,-
CCCCNc1nc(NCc2ccccc2)nc2ccccc12,+,-,0,-,-,-
O=C(Nc1cccc(F)c1)c1ccccc1,0,0,0,0,0,0
COc1ccc(/C=N/NC(=O)c2nn(-c3ccc(C)c(C)c3)c(=O)c3ccccc23)cc1,0,56,0,0,0,0
Cc1ccc(-c2nnc(N3CCN(C(=O)COc4cccc(C)c4)CC3)c3ccccc23)cc1,+,0,0,0,0,0
O=S(=O)(c1cccc(Cl)c1)N1CN(CC2CCCO2)c2nc3ccccc3nc21 (stereo not given),+,0,0,0,0,0
Cc1ccc(N2/C(=N/c3nc(C)cc(C)n3)NC(=O)CC2C(=O)O)cc1 (stereo not given),0,0,0,0,0,0
CCOc1cc(/C=N/NC(=O)Cc2ccc(C(F)(F)F)cc2[N+](=O)[O-])c(Br)cc1OC,0,0,0,0,0,0
CCN(CC)c1ccc(C=C2SC(=S)NC2=O)cc1,+,-,0,-,-,-
COc1cc(NS(=O)(=O)c2ccc3c(c2)oc(=O)n3C)cc(OC)c1OC,+,0,0,0,0,0
O=C(CSc1nnc(CNC(=O)c2ccco2)o1)Nc1ccc(F)cc1,0,0,0,0,0,0
COc1ccc(C(=O)N2CCN(C(=O)C3CCCO3)CC2)cc1[N+](=O)[O-] (stereo not given),0,-,0,-,-,-
SMILES,Myeloid diff 2,HCV core dimer,NadD inh,PP1 counter,PP5 inh,Fh CTSL1 inh
CC(C)n1c(SCC(=O)NC2CC2)nnc1C1CC1,0,0,0,0,0,0
Cc1ccc(-c2cc(C(=O)NCc3ccco3)c3ccccc3n2)s1,0,47,0,0,0,0
Cc1ccc(Cn2nnc3c(=O)[nH]c(C4CCN(S(=O)(=O)c5ccc(C)cc5)CC4)nc32)cc1,0,0,0,0,0,0
CCOc1ccc(C(=O)N[C@H](C(=O)NNC(=O)c2cccs2)C(C)C)cc1,0,-,0,-,-,-
COC1=C(Nc2ccc(OC)cc2)C(=O)c2ccccc2C1=O,0,0,0,0,0,0
Cc1ccc(C(=O)ON=C2CCN(c3ccc([N+](=O)[O-])cc3)CC2)cc1,0,0,0,15.7,0,0
O=C(CSc1nc2cc(Cl)ccc2s1)NC(=O)NCc1ccco1,0,57,0,0,0,0
Cc1ccc(C(=O)CCS(=O)(=O)c2ccc(Cl)cc2)cc1,+,0,0,0,0,0
Nc1ncnc2c1ncn2[C@@H]1O[C@H](CN2CCCS2(=O)=O)[C@@H](O)[C@H]1O,0,-,0,-,-,-
CCOC(=O)c1c(NC(=O)CCS(=O)(=O)c2ccccc2)sc2c1CC(C)(C)NC2(C)C,0,0,0,0,0,38.8
CCN(Cc1nc2ccccc2c(=O)[nH]1)Cc1nc2cc(OC)c(OC)cc2c(=O)[nH]1,0,0,0,0,0,0
CCOC(=O)c1sc(NC(=O)c2ccncc2)c(C#N)c1C,0,0,0,0,0,19
N#C/C(=C\c1ccc(N2CCOCC2)o1)C(=O)Nc1ccc(O)cc1,+,0,0,0,0,0
O=[N+]([O-])c1ccccc1S(=O)(=O)NCc1ccco1,0,0,0,0,0,0
O=C(CSc1ccc2ccccc2c1)Nn1cnnc1,0,0,0,0,0,0
COc1ccc(C2C3=C(CC(C)(C)CC3=O)N(CC(=O)O)C3=C2C(=O)CC(C)(C)C3)cc1OC,0,0,0,0,0,20
Cc1cc(C)n(C(CC(=O)N2CCc3ccccc3C2)C(=O)O)n1 (stereo not given),+,0,0,0,0,0
Cc1cc(NC(=O)CSc2nnc(-c3ccoc3C)n2N)no1,0,0,0,0,0,0
C[C@]12CCC(=O)CC1CCC1C2CC[C@@]2(C)C1CC[C@@]21CCO1 (stereo not given in full),+,0,0,0,0,0
O=C(CC(c1ccccc1)c1cc(Br)ccc1O)N1CCCCC1 (stereo not given),0,0,0,0,0,0
CC(C)Cn1c(N)c(C(=O)COC(=O)[C@H](C)NC(=O)c2ccccc2Cl)c(=O)n(C)c1=O,0,0,0,0,0,19.5
CCc1ccc(C2NC(=S)NC3=C2C(=O)N(c2ccccc2OC)C(c2ccc(CC)cc2)N3)cc1 (stereo not given),0,0,0,0,0,0
Cc1nn(C)c(N)c1[N+](=O)[O-],0,0,0,0,0,0
NNc1nc2c(F)cccc2s1,0,0,0,0,0,0
COc1ccc2[nH]cc(C(=O)CCl)c2c1,0,0,0,0,0,74.2
COc1cccc(CNC(=O)COC(=O)c2ccc(Cl)s2)c1,0,-,0,-,-,-
Cc1oc(=O)c(NC(=O)c2ccc(Cl)cc2)cc1C(=O)c1ccccc1,0,0,0,0,0,19
